Results as given in ChEMBL document CHEMBL1146809, “(+)-3-[2-(Benzo[b]thiophen-2-yl)-2-oxoethyl]-1-azabicyclo[2.2.2]octane as potent agonists for the alpha7 nicotinic acetylcholine receptor” (Bioorg Med Chem Lett, 2004).

Legend:
[1] = biological target: T1, Neuronal acetylcholine receptor subunit alpha-7 (Rattus norvegicus, UniProt Q05941); assay: Alpha 7 nicotinic acetylcholine receptor binding activity in PC12 cells; type: cell-based, PC-12
[2] = biological target: T1, Neuronal acetylcholine receptor subunit alpha-7; assay: Binding affinities for the alpha 7 nicotinic acetylcholine receptor was determined in PC12 cells; type: cell-based, PC-12
[3] = Cmax wa determined in rat plasma at 30 mg/kg after po administration; type: ADME, organism-based; set-up: dose 30 mg/kg, route oral
Outline: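 Rats were dosed orally at 30 mg/kg. The read-out was the peak plasma concentration (Cmax), reported in ng/mL.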

T1 sequence (Q05941 whole entry): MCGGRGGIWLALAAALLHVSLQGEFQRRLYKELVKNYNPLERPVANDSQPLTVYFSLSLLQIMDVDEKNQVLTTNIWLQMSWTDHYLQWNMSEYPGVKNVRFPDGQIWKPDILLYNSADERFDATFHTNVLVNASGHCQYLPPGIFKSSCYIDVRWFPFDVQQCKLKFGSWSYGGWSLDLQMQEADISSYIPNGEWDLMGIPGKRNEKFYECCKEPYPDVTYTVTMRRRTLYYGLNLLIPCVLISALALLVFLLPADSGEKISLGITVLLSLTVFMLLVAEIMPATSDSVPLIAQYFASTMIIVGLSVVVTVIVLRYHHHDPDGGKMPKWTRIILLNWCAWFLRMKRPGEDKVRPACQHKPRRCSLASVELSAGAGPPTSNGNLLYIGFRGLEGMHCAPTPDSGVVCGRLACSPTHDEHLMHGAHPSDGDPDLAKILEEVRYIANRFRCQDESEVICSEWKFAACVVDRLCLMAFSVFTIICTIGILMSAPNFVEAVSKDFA

Compound | IC50 [1] | IC50 [2] | Cmax [3]
c1ccc2sc(CO[C@H]3CN4CCC3CC4)cc2c1 | 515 nM |  | 
c1ccc2sc(CC3CN4CCC3CC4)cc2c1 (configuration not stated) | 110 nM |  | 
O=C(c1cc2ccccc2s1)C1CN2CCC1CC2 (configuration not stated) | 950 nM |  | 
c1ccc2sc(CCCC3CN4CCC3CC4)cc2c1 (configuration not stated) | 370 nM |  | 
c1ccc2sc(CO[C@@H]3CN4CCC3CC4)cc2c1 | 26 nM |  | 
c1ccc2cc(COC3CN4CCC3CC4)ccc2c1 (configuration not stated) |  | 150 nM | 
c1ccc2c(COC3CN4CCC3CC4)cccc2c1 (configuration not stated) |  | 730 nM | 
COc1ccc(Cc2cccnc2-c2cccnc2)c(OC)c1 | 760 nM |  | 
c1ccc2sc(COC3CN4CCC3CC4)cc2c1 (configuration not stated) | 59 nM |  | 
c1ccc2sc(CCC3CN4CCC3CC4)cc2c1 (single isomer, unassigned; (+)) | 65 nM |  | 
O=C(CC1CN2CCC1CC2)c1cc2ccccc2s1 (single isomer, unassigned; (+)) | 130 nM |  | 
O=C(CC1CN2CCC1CC2)c1cc2ccccc2s1 (single isomer, unassigned; (-)) | 170 nM |  | 
O=C(CC1CN2CCC1CC2)c1cc2ccccc2s1 (stereo in doubt; 15b) | 150 nM |  | 270 ng/mL
c1ccc2sc(CCC3CN4CCC3CC4)cc2c1 (stereo in doubt; 16b) | 23 nM |  | 450 ng/mL
c1ccc2sc(CCC3CN4CCC3CC4)cc2c1 (stereo in doubt; (-)-16b) | 220 nM |  | 
